Results taken from ChEMBL document CHEMBL4033785, “Increased Potency and Selectivity for Group III Metabotropic Glutamate Receptor Agonists Binding at Dual sites” (J Med Chem, 2018).
pEC50: −log10 of the molar value.

Legend:
[1] = target: T1, Metabotropic glutamate receptor 8 (Homo sapiens, UniProt O00222); test: Agonist activity at mGlu8 (unknown origin) expressed in HEK293 cells coexpressing chimeric Gq/i protein assessed as [3H]inositol phosphate accumulation after 30 mins by scintillation and luminescence counting method; format: functional, cell-based
T1 sequence (O00222 whole entry): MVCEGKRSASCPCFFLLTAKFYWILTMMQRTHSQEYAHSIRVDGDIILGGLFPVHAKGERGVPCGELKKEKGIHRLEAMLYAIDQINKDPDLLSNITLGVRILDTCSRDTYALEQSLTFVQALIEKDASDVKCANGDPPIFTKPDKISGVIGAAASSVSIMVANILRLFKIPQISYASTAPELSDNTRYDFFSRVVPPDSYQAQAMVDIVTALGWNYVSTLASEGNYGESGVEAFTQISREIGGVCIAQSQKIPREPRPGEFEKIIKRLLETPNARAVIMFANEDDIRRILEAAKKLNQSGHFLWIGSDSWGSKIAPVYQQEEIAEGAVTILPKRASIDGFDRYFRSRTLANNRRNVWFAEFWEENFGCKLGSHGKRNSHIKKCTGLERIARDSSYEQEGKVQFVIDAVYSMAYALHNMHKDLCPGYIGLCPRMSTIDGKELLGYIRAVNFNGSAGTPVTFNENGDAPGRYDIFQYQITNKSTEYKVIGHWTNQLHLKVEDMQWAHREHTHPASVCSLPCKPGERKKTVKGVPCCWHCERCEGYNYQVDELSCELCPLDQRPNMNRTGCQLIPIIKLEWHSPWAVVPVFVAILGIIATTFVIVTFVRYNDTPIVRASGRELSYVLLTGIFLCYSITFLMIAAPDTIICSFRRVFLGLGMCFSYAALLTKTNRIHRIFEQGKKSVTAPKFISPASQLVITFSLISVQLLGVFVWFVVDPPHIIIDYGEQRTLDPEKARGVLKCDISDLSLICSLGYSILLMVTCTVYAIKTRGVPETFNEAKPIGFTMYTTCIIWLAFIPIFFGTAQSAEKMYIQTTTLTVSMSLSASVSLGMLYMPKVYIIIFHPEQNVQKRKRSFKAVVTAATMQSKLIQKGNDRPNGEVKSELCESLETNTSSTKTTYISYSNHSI
Method in brief: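 Receptor transiently co-expressed in HEK293 cells (electroporation) with chimeric G-protein and glutamate transporter EAAT3. Cells labelled overnight with 3H-myoinositol, stimulated with agonist 30 min, lysed 1 h in cold 0.1 M formic acid. 3H-IP isolated on Dowex ion exchange and counted. IP expressed relative to IP plus membrane radioactivity. Points in triplicate; EC50 from Hill-equation fit.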

[2] = species: Homo sapiens; test: (§1) Selectivity ratio of EC50 for mGlu8 (unknown origin) expressed in HEK293 cells coexpressing chimeric Gq/i protein assessed as [3H]inositol phosphate accumulation to EC50 for mGlu4 (unknown origin) expressed in HEK293 cells coexpressing chimeric Gq/i protein assessed as [3H]inositol phosphate accumulation; format: cell-based
Method in brief: (§2)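 Ratio of mGlu8 EC50 to mGlu4 EC50, both from the same functional assay. Both receptors were co-expressed in HEK293 cells with chimeric G-protein and EAAT3 and read by 3H-IP accumulation or by Fluo-4 Ca2+ release.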

[3] = target: T1, Metabotropic glutamate receptor 8; test: Agonist activity at mGlu8 (unknown origin) expressed in HEK293 cells coexpressing chimeric Gq/i protein assessed as increase in intracellular calcium accumulation by Fluo-4 AM dye based fluorescence assay; format: functional, cell-based
[4] = species: Homo sapiens; test: as §1, with “increase in intracellular calcium” for “[3H]inositol phosphate”; format: cell-based; method in brief: as §2
[5] = target: Metabotropic glutamate receptor 4 (Homo sapiens, UniProt Q14833); test: Agonist activity at mGlu4 (unknown origin) expressed in HEK293 cells coexpressing chimeric Gq/i protein assessed as increase in intracellular calcium accumulation by Fluo-4 AM dye based fluorescence assay; format: functional, cell-based
Sequence of Metabotropic glutamate receptor 4 (Q14833 whole entry): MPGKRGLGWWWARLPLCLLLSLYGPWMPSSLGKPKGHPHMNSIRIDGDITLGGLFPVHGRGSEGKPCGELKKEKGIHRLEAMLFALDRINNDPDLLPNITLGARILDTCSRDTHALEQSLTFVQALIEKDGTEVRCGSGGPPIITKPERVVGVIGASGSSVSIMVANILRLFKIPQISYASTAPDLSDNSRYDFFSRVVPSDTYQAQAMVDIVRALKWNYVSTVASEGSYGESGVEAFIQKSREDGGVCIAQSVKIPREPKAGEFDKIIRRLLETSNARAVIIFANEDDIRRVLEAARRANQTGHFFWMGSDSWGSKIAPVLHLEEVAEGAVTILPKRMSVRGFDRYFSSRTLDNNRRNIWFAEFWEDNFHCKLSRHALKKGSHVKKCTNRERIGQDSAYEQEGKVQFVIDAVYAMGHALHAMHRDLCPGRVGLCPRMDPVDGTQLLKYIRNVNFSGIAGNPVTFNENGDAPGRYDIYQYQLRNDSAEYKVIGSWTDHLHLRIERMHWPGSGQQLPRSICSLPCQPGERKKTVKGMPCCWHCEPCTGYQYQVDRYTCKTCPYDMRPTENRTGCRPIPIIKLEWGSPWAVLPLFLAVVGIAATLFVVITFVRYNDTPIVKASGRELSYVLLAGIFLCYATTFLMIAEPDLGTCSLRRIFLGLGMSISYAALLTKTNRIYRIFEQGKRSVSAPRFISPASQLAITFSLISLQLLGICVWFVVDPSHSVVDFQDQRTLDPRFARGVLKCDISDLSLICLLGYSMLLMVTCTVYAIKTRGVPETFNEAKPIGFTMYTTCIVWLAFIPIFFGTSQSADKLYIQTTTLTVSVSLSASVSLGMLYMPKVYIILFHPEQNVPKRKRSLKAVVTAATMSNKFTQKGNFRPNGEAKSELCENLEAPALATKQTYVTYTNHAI

[6] = target: Metabotropic glutamate receptor 6 (Homo sapiens, UniProt O15303); test: Agonist activity at mGlu6 (unknown origin) expressed in HEK293 cells coexpressing chimeric Gq/i protein assessed as increase in intracellular calcium accumulation by Fluo-4 AM dye based fluorescence assay; format: functional, cell-based
Sequence of Metabotropic glutamate receptor 6 (O15303 whole entry): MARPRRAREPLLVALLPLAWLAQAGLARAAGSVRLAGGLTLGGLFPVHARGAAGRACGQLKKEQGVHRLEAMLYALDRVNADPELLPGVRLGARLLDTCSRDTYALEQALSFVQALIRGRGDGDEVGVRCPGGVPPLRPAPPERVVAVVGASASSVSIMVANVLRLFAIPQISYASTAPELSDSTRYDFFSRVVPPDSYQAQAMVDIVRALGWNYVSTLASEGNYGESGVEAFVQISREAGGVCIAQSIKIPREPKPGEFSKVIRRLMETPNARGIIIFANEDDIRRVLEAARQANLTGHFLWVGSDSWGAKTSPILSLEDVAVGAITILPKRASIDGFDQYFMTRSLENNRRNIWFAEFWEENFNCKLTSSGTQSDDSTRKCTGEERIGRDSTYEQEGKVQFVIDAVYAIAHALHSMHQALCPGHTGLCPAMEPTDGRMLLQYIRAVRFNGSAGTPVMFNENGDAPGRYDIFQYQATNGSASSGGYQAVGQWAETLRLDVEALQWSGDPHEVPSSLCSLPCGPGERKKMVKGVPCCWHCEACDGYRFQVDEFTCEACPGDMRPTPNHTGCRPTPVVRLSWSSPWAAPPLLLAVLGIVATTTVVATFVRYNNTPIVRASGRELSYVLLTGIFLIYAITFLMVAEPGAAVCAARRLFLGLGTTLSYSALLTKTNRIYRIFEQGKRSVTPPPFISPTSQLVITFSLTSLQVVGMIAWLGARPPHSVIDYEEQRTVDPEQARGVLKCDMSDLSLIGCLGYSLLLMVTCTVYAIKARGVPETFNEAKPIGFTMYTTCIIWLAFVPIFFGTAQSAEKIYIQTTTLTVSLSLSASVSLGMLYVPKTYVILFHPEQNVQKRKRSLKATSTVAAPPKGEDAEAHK

[7] = target: Metabotropic glutamate receptor 7 (Homo sapiens, UniProt Q14831); test: Agonist activity at mGlu7 (unknown origin) expressed in HEK293 cells coexpressing chimeric Gq/i protein assessed as increase in intracellular calcium accumulation by Fluo-4 AM dye based fluorescence assay; format: functional, cell-based
Sequence of Metabotropic glutamate receptor 7 (Q14831 whole entry): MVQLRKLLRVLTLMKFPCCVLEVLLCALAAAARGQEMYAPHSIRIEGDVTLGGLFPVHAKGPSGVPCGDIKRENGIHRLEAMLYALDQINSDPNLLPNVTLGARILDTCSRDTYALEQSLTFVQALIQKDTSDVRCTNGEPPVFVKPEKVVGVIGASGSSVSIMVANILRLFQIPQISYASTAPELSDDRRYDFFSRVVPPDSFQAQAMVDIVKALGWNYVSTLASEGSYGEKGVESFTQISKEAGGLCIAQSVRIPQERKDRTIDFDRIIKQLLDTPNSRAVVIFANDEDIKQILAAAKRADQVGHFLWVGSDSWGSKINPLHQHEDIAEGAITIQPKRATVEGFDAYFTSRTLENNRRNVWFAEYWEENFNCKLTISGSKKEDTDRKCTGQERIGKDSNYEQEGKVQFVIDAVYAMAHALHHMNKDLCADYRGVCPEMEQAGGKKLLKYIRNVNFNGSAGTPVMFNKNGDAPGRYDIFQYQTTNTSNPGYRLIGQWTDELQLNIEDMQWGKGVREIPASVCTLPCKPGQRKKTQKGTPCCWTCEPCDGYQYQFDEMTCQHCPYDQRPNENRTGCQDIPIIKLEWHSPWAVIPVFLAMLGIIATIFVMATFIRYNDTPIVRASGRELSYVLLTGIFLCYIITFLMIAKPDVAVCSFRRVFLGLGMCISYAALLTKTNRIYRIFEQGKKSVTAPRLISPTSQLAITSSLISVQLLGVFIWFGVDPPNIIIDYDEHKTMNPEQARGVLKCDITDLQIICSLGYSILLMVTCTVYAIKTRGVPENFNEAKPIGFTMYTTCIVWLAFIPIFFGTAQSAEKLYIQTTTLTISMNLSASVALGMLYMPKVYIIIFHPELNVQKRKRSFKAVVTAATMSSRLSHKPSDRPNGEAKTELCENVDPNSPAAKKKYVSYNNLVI

SMILES	pEC50 [1]	pEC50 [3]	pEC50 [5]	pEC50 [6]	pEC50 [7]	Ratio EC50 [2]	Ratio EC50 [4]
COc1ccc(C(O)P(=O)(O)CC[C@H](N)C(=O)O)cc1 (some centres undefined)	–	4.21	5.19	4.64	–	–	9.3
CCOc1cc([C@@H](O)P(=O)(O)CC[C@H](N)C(=O)O)cc([N+](=O)[O-])c1O	–	4.66	5.29	–	–	–	4.4
N[C@@H](CCP(=O)(O)Cc1cccc(C(=O)O)c1)C(=O)O	3.29	–	< 4.00	–	–	2.4	–
CS(=O)(=O)c1ccc(C(O)P(=O)(O)CC[C@H](N)C(=O)O)cc1 (some centres undefined)	–	< 4.00	4.23	< 4.00	< 4.00	–	–
N[C@@H](CCP(=O)(O)[C@@H](O)c1cc(F)c(O)c([N+](=O)[O-])c1)C(=O)O	–	4.77	5.01	4.99	4.27	–	1.8
N[C@@H](CCP(=O)(O)C(O)c1ccc(C(F)(F)F)cc1)C(=O)O (some centres undefined)	4.47	–	–	–	–	2.3	–
N[C@@H](CCP(=O)(O)C(O)c1ccc(C(F)(F)F)o1)C(=O)O (some centres undefined)	5.28	–	–	–	–	3.1	–
N[C@@H](CCP(=O)(O)C(O)c1coc(C(=O)O)c1)C(=O)O (some centres undefined)	5.04	–	–	–	–	4.6	–
N[C@@H](CCP(=O)(O)C(O)c1ccc(O)c(C(=O)O)c1)C(=O)O (some centres undefined)	–	4.40	4.80	–	–	–	2.5
N[C@@H](CCP(=O)(O)C(O)c1cccc([N+](=O)[O-])c1)C(=O)O (mixture of isomers)	–	–	–	–	–	2.8	2
N[C@@H](CCP(=O)(O)C(O)c1cc([N+](=O)[O-])cc([N+](=O)[O-])c1)C(=O)O (some centres undefined)	5.18	–	–	–	–	4.5	–
N[C@@H](CCP(=O)(O)C(O)c1ccc(N2CCOCC2)c([N+](=O)[O-])c1)C(=O)O (some centres undefined)	< 4.00	–	–	< 4.00	< 4.00	–	–
COc1cc([C@@H](O)P(=O)(O)CC[C@H](N)C(=O)O)cc([N+](=O)[O-])c1O	–	4.74	6.14	5.96	4.20	–	–
N[C@@H](CCP(=O)(O)C(O)c1c[nH]c2ncccc12)C(=O)O (some centres undefined)	–	5.16	5.47	–	–	–	2
CC(=O)c1ccc(C(O)P(=O)(O)CC[C@H](N)C(=O)O)cc1 (some centres undefined)	4.85	–	–	–	–	1.8	–
N[C@@H](CCP(=O)(O)C(O)c1ccc([N+](=O)[O-])s1)C(=O)O (some centres undefined)	5.72	–	–	5.38	< 4.00	3.9	–

SMILES	pEC50 [1]	pEC50 [3]	pEC50 [5]	pEC50 [6]	pEC50 [7]	Ratio EC50 [2]	Ratio EC50 [4]
COc1cc([C@H](O)P(=O)(O)CC[C@H](N)C(=O)O)cc([N+](=O)[O-])c1O	–	4.59	5.36	5.62	4.00	–	–
N[C@@H](CCP(=O)(O)C(O)c1c([N+](=O)[O-])cccc1[N+](=O)[O-])C(=O)O (some centres undefined)	5.54	–	–	–	–	1.7	–
N[C@@H](CCP(=O)(O)C(O)c1ccncc1)C(=O)O (some centres undefined)	–	4.58	4.55	–	–	–	1
N[C@@H](CCP(=O)(O)C(O)c1ccc(O)cc1)C(=O)O (some centres undefined)	–	4.60	5.11	–	–	–	3.2
N[C@@H](CCP(=O)(O)C(O)c1ccc(O)nc1)C(=O)O (some centres undefined)	–	4.77	4.48	–	–	–	0.5
COc1cc(CP(=O)(O)CC[C@H](N)C(=O)O)cc([N+](=O)[O-])c1O	–	4.55	4.72	–	–	–	1.5
N[C@@H](CCP(=O)(O)C(O)c1ccc(OCC(=O)O)cc1)C(=O)O (some centres undefined)	–	–	–	–	–	–	256
N[C@@H](CCP(=O)(O)C(O)c1cc([N+](=O)[O-])cc([N+](=O)[O-])c1O)C(=O)O (some centres undefined)	5.35	–	–	–	–	1.9	–
NC(c1cccc([N+](=O)[O-])c1)P(=O)(O)CC[C@H](N)C(=O)O (some centres undefined)	–	–	–	–	–	4.1	–
CCOc1cc(C(O)P(=O)(O)CC[C@H](N)C(=O)O)cc([N+](=O)[O-])c1O (mixture of isomers)	–	4.70	–	–	–	–	2.4
CCOc1cc([C@H](O)P(=O)(O)CC[C@H](N)C(=O)O)cc([N+](=O)[O-])c1O	–	5.19	5.19	–	–	–	1
NC(c1csc([N+](=O)[O-])c1)P(=O)(O)CC[C@H](N)C(=O)O (some centres undefined)	5.74	–	–	–	–	2.2	–
N[C@@H](CCP(=O)(O)C(O)c1ccnc(O)c1)C(=O)O (some centres undefined)	–	4.09	4.38	–	–	–	1.9
Nc1ccc(C(O)P(=O)(O)CC[C@H](N)C(=O)O)cc1 (some centres undefined)	5.08	5.08	5.06	–	4.94	0.9	0.9
N[C@@H](CCP(=O)(O)C(O)c1ccc([N+](=O)[O-])cc1[N+](=O)[O-])C(=O)O (some centres undefined)	5.34	–	–	–	–	3.1	–

Continued, in another order:

pEC50 [1]	pEC50 [3]	pEC50 [5]	pEC50 [6]	pEC50 [7]	SMILES	Ratio EC50 [2]	Ratio EC50 [4]
5.38	–	–	–	–	N[C@@H](CCP(=O)(O)C(O)c1cc([N+](=O)[O-])ccc1O)C(=O)O (some centres undefined)	4.6	–
–	4.42	5.21	–	–	CCCCCCCCNC(c1cccc([N+](=O)[O-])c1)P(=O)(O)CC[C@H](N)C(=O)O (some centres undefined)	–	6.3
5.60	5.31	5.33	4.74	< 4.00	N[C@@H](CCP(=O)(O)C(O)c1ccc(Cl)c([N+](=O)[O-])c1)C(=O)O (some centres undefined)	1.2	1
4.70	–	–	–	–	N[C@@H](CCP(=O)(O)C(O)c1ccc([N+](=O)[O-])c(O)c1)C(=O)O (some centres undefined)	8.7	–
–	4.53	4.60	–	–	N[C@@H](CCP(=O)(O)C(NCc1ccccc1)c1cccc([N+](=O)[O-])c1)C(=O)O (some centres undefined)	–	1.2
6.01	–	–	5.54	< 4.00	N[C@@H](CCP(=O)(O)C(O)c1ccc([N+](=O)[O-])c(C(F)(F)F)c1)C(=O)O (some centres undefined)	2.4	–
–	–	–	5.49	< 4.00	N[C@@H](CCP(=O)(O)Cc1cccc([N+](=O)[O-])c1)C(=O)O	5.4	2.5
–	4.63	5.71	5.97	4.29	N[C@@H](CCP(=O)(O)C(O)c1cc(F)c(O)c([N+](=O)[O-])c1)C(=O)O (some centres undefined)	–	12
–	3.56	4.62	< 4.00	< 4.00	N[C@@H](CCP(=O)(O)Cc1ccc(O)c([N+](=O)[O-])c1)C(=O)O	–	11
–	4.46	5.62	6.12	4.41	N[C@@H](CCP(=O)(O)[C@H](O)c1cc(F)c(O)c([N+](=O)[O-])c1)C(=O)O	–	14
–	4.50	6.30	5.44	4.21	N[C@@H](CCP(=O)(O)[C@H](O)c1ccc(O)c([N+](=O)[O-])c1)C(=O)O	–	61
–	4.45	5.10	–	–	N[C@@H](CCP(=O)(O)C(NCc1cccc2ccccc12)c1cccc([N+](=O)[O-])c1)C(=O)O (some centres undefined)	–	4.3
–	4.40	5.35	4.16	3.53	N[C@@H](CCP(=O)(O)[C@@H](O)c1ccc(O)c([N+](=O)[O-])c1)C(=O)O	–	8.5
–	5.60	5.70	5.35	< 4.00	COc1ccc([C@@H](O)P(=O)(O)CC[C@H](N)C(=O)O)cc1[N+](=O)[O-]	–	1.2
–	5.14	5.36	–	–	N[C@@H](CCP(=O)(O)C(NCCc1ccccc1)c1cccc([N+](=O)[O-])c1)C(=O)O (some centres undefined)	–	1.6
–	4.64	4.60	–	–	CCCCCCNC(c1cccc([N+](=O)[O-])c1)P(=O)(O)CC[C@H](N)C(=O)O (some centres undefined)	–	0.9
–	5.90	6.00	5.62	< 4.00	N[C@@H](CCP(=O)(O)[C@H](O)c1cccc([N+](=O)[O-])c1)C(=O)O	–	1.2
4.67	–	–	–	–	N[C@@H](CCP(=O)(O)C(O)c1cccc([N+](=O)[O-])c1O)C(=O)O (some centres undefined)	0.92	–
5.57	5.42	5.46	–	–	COc1ccc(C(O)P(=O)(O)CC[C@H](N)C(=O)O)cc1[N+](=O)[O-] (some centres undefined)	1.7	1
–	4.14	5.82	–	–	N[C@@H](CCP(=O)(O)C(O)c1ccc(O)c([N+](=O)[O-])c1)C(=O)O (some centres undefined)	18	48
3.66	–	–	–	–	N#Cc1cccc(C(O)P(=O)(O)CC[C@H](N)C(=O)O)c1 (some centres undefined)	5.3	–
–	5.89	6.49	5.49	< 4.00	N[C@@H](CCP(=O)(O)[C@@H](O)c1cccc([N+](=O)[O-])c1)C(=O)O	–	–
–	5.66	5.77	5.41	< 4.00	COc1ccc([C@H](O)P(=O)(O)CC[C@H](N)C(=O)O)cc1[N+](=O)[O-]	–	1.3
